Data on three compounds can be found in PMC4273560 (Neurobiology of disease, 2014).

“Also recorded” adds a separate entry of the source. Ends that are not written are not given here. Peptide text beside a SMILES is read from it. * marks the point of attachment. FITC = O=C1OC2(c3ccc(O)cc3Oc3cc(O)ccc32)c2ccc(NC(=S)*)cc21

For series [1], the system named is ICAM-1. The series is described as follows: Cell-based ELISA, ICAM-1 surface expression on mBMEC. More on the design: species or system mouse. The conditions noted are these: CCL2 100 ng/ml.
Series [2] concerns the target T1, JAM-A (Mus musculus, UniProt O88792).
T1 sequence (O88792 27-300): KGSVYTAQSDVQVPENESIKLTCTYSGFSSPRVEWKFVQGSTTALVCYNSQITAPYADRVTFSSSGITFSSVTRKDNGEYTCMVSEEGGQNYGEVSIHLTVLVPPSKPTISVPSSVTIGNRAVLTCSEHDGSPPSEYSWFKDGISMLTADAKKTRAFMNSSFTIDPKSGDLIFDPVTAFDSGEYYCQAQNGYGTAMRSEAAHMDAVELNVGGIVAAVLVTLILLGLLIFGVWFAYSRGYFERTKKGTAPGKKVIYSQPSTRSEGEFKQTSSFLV
The conditions noted are these: brain endothelial cells; ref Stamatovic et al., 2012; cited from earlier work.

Series [3] addresses T1, JAM-A. The series is described as follows: Cell-based ELISA, JAM-A surface expression on mBMEC. The following applies: CCL2 100 ng/ml; 2 and 24 h; p < 0.001. On the technique in general: ELISA stands for enzyme-linked immunosorbent assay.
A further series deals with CD31 + brain microvessel. The following applies: mouse, in vivo.
In series [4] the test system is ICAM-1. The series is described as follows: Cross binding of JAM-Ap-FITC to ICAM-1. More on the design: species or system mouse. The conditions noted are these: increasing concentrations of anti-ICAM-1 antibody; presence and absence of JAM-A. The method in brief:
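bEnd.3 JAM-A-knockdown cells (stable shRNA) and JAM-A-expressing mBMEC in 96-well plates were primed with IL-1β plus TNF-α for 6 h or OGD/reoxygenation for 24 h in DMEM. They then received FITC-peptide with or without increasing anti-ICAM-1 antibody in D-PBS for 30 min at 4 °C. Cells washed 3×, fixed in 4% paraformaldehyde, and fluorescence read. FITC-scrambled peptide served as control.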

A further series concerns mBMEC monolayers. The series is described as follows: In vitro permeability of mBMEC monolayers to inulin. The series is classed as cell-based, mouse. The following applies: JAM-Ap 0.1–1000 μg/ml, 0–72 h.
The test system of series [5] is neutrophils and monocytes in blood. The conditions noted are these: mouse, in vivo.
The target in series [6] is T1, JAM-A. The series is classed as binding. In short, it runs like this:
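mBMEC (first passage) plated in 96-well plates and incubated with a constant level of FITC-labelled peptide plus increasing unlabelled peptide. Cells washed 3× and fixed in 4% paraformaldehyde for 15 min at room temperature. Fluorescence read on a plate reader. Percent inhibition plotted against concentration and IC50 read from the curve. Three independent experiments.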

The nature of series [7]: Physiological variables of mice before, during and 6 hrs after tMCAO. The following applies: ip injection, n = 10. The series is classed as in vivo, mouse.
Another series concerns mBMEC. The series is classed as cell-based, mouse. The following applies: 12 h.
The test system of the next series is BBB, FITC-inulin. The conditions noted are these: mouse, in vivo.

In the case of CCL2: chemokine CCL2 (PeproTech), the ICAM-1 surface expression entry in the series with ICAM-1 [1] is on record as “surface expression was also increased; also recorded: A similar degree of surface accumulation”. For the same compound, the JAM-A relocalization entry with JAM-A [2] is given as “JAM-A became relocalized from the lateral to the apical membrane of brain endothelial cells”. Also, the “cell surface (apical) expression of JAM-A” value in the series with JAM-A [3] is given as “increased apical membrane JAM-A expression; also recorded: an increase in cell surface (apical) expression of JAM-A”.

For `CC(C)C[C@H](NC(=O)[C@@H](NC(=O)[C@H](Cc1ccc(O)cc1)NC(=O)[C@H](CC(=O)O)NC(=O)[C@H](CC(=O)O)NC(=O)[C@H](CC(N)=O)NC(=O)[C@H](CO)NC(=O)[C@H](Cc1ccccc1)NC(=O)[C@H](C)NC(=O)[C@H](CCCNC(=N)N)NC(=O)[C@@H](NC(=O)[C@H](CO)NC(=O)[C@H](CCCCNC(=S)Nc1ccc2c(c1)C(=O)OC21c2ccc(O)cc2Oc2cc(O)ccc21)NC(=O)[C@@H]1CCCN1C(=O)[C@@H](N)CC(N)=O)[C@@H](C)O)C(C)C)C(=O)N[C@@H](CC(N)=O)C(=O)N1CCC[C@H]1C(=O)N[C@H](C(=O)N[C@H](C(=O)NCC(=O)O)[C@@H](C)O)[C@@H](C)O` [JAM-Ap-FITC] (H-NPK(FITC)STRAFSNDDYVLNPTTG-OH; N-terminus and C-terminus assumed), in the series on CD31 + brain microvessel, the “accumulation at luminal side of CD31 + brain microvessel” value is “high accumulation”; the “association with CD45 + cells in brain” value is “not associated with CD45 + cells”; the “nonspecific trapping in ischemic lesion” value was “comparable with labeled control peptide (cp), at the level of threshold”. Further, the “accumulation in liver and lung microvessels or tissue” value in the series with CD31 + brain microvessel (ip) is reported as “did not detect significant amount”. Also, in the series with ICAM-1 [4], the “binding affinity for ICAM-1” value is given as “very low binding affinity”.

A word on the IC50: it is the concentration at which inhibition is half-maximal. The low end stands for greater potency in that assay, the high end for weaker potency in that assay. Regarding NPKSTRAFSNDDYVLNPTTG [JAM-Ap], in the series on mBMEC monolayers, the “effect on barrier permeability to inulin (5 kDa), in vitro” value was “no effect on barrier permeability to inulin”. Moreover, in series [5], the “blood MO (monocytes)” value was 3.95 10^8 and the “blood PMN” value is recorded as 0.99 10^9/l. The same compound yielded a half-maximal inhibitory concentration (IC50) on JAM-A [6] of 25 nM. In series [7] (15 min MCAO), this compound had a Glucose of 142 ± 6 g/dL, a PCO2 of 34±2, a PO2 of 110±7 and a pH of 7.32±0.012. Moreover, the rCBF in [7] (15 min MCAO) was 13±2%. In addition, in series [7] (6 hr post-tMCAO), the Glucose was 128 ± 9 g/dL, the PCO2 was 36±1, the PO2 amounted to 115±10 and the pH amounted to 7.36±0.018. Moreover, in series [7] (6 hr post-tMCAO), the rCBF is on record as 100±1%. In addition, in series [7] (before), the Glucose stood at 135 ± 3 g/dL, the PCO2 is 32±2, the PO2 was 123±5 and the pH is on record as 7.36±0.03. The compound also returned a rCBF in series [7] (before) of 100±0%. In addition, the “cell viability after treatment” value in the series with mBMEC is more than 99%. Besides, in the series with BBB, FITC-inulin, the “BBB permeability in control mice” value was “no effect on permeability”.
